Test results taken from paper PMC11661184 (bioRxiv, 2024).
Substitutions are numbered along the chain they refer to. Names and notes keep the numbering of the source.

B1: WT C. elegans TRPA1: WT C. elegans TRPA1, MBP-tagged (protein)
chain: MSKKSLGLDVRLELEGLISNDDTIRSEKDGRQASIFRVAELDARTEADNLRSIIHQSAREGNVNALQEALLKAPLAVNAQDGDFMTPLHYAARYGNYDAVKLLLSKNALPNTKNREGDTPLHIASKYIYGYSDICSIIDEDQADSARKYNTATKKIINALVSENAEIDPVNKYQLTPLHYAAMKSNFSALHALIKLKADVDAEDDNKMTPLLLACVHGSQEIIQELIKANSNVTKRDQRLNTVFHIVALRGEPEYLEMMMDHDPVEAIKALNLFNNEKKTPLRMAVEGNHPETLKKILQMEKKNSCKWMDREKELIHFAAEKGFLEVLKALVEAGGNKNELNEVKAVPLHVAAQMNQLEVVSYLIEEEKDNIDVVDEQGLTPLMMAVTHDSKKCVEYLIAKKANLTITDKDERTPVFIGAKFNALSSVEYILDHLRKKNKETERSALKSPTRNTLRIVSEDVRRTMVNMVDRDQNTPMHIVASNGYLEMMQLLQKHGASITQVNEDEETALHRAAIGGQTGAVRQLLEWDIRLLLMKDEMGNSALHLAARSGHDATTKVLLDNGADKEAKNSYQKTPLQVAVDSGKLETCQRLVAKGAQIESSSDTKTVLHTAAFYGNESIVRYFIAEGVTIDRRDEEGKTAFDIACENDHKDVARAFLETDQWKNLMIPCDVIPLDKHRNPVNMKRRTPFRTLLTKFPELASFVMDNCIEKSKEETDSTQSVAYNFEFLDDTYMMRCVSDDGTGEQLIGCKSAYDEDFKLEKDAQSYASNYDRVYKYHPLKLMADAEKLHLLNHPLSKALLKYKWNRLGRPMYYFALFMYLVFIVSLTQYVRHTKAPYNVWNEESYYDSEYFDENETCPQINTTKPDVVWKIIIQTLAVCQILVECFQLFQRKFAYLVNWENWIDCFIYSTALITVYDFSECSATSGVRQNWQWILAALCIFFGWINLLFMIRKMPRFGIFVVMFVDIVKTFFRFFPVFVLFIIAFSSSFYVILQNRPEFSTIFMSPLKTTVMMIGEFEFTGIFHGDETTHAEKMFGPAHTAVACALFFFFCIIMTILLMNLLVGLAVDDIKGVQEKAELKRLAMQVDLVLQIEASLHFFIQRTKKYATCRYATFPYGKLHKTGFAGWWSNFRRRFGLSVSTDPEIDEMYEREAEFTSEMTQKLQNQAAKLKNIQENIDVMYEKQVRLEAIIAKLATGLNINIELEEKDN
B2: Quad: hTRPA1 W1103A/V1106A/L1107A/V1110A (protein)
chain: MKRSLRKMWRPGEKKEPQGVVYEDVPDDTEDFKESLKVVFEGSAYGLQNFNKQKKLKRCDDMDTFFLHYAAAEGQIELMEKITRDSSLEVLHEMDDYGNTPLHCAVEKNQIESVKFLLSRGANPNLRNFNMMAPLHIAVQGMNNEVMKVLLEHRTIDVNLEGENGNTAVIIACTTNNSEALQILLKKGAKPCKSNKWGCFPIHQAAFSGSKECMEIILRFGEEHGYSRQLHINFMNNGKATPLHLAVQNGDLEMIKMCLDNGAQIDPVEKGRCTAIHFAATQGATEIVKLMISSYSGSVDIVNTTDGCHETMLHRASLFDHHELADYLISVGADINKIDSEGRSPLILATASASWNIVNLLLSKGAQVDIKDNFGRNFLHLTVQQPYGLKNLRPEFMQMQQIKELVMDEDNDGCTPLHYACRQGGPGSVNNLLGFNVSIHSKSKDKKSPLHFAASYGRINTCQRLLQDISDTRLLNEGDLHGMTPLHLAAKNGHDKVVQLLLKKGALFLSDHNGWTALHHASMGGYTQTMKVILDTNLKCTDRLDEDGNTALHFAAREGHAKAVALLLSHNADIVLNKQQASFLHLALHNKRKEVVLTIIRSKRWDECLKIFSHNSPGNKCPITEMIEYLPECMKVLLDFCMLHSTEDKSCRDYYIEYNFKYLQCPLEFTKKTPTQDVIYEPLTALNAMVQNNRIELLNHPVCKEYLLMKWLAYGFRAHMMNLGSYCLGLIPMTILVVNIKPGMAFNSTGIINETSDHSEILDTTNSYLIKTCMILVFLSSIFGYCKEAGQIFQQKRNYFMDISNVLEWIIYTTGIIFVLPLFVEIPAHLQWQCGAIAVYFYWMNFLLYLQRFENCGIFIVMLEVILKTLLRSTVVFIFLLLAFGLSFYILLNLQDPFSSPLLSIIQTFSMMLGDINYRESFLEPYLRNELAHPVLSFAQLVSFTIFVPIVLMNLLIGLAVGDIAEVQKHASLKRIAMQVELHTSLEKKLPLWFLRKVDQKSTIVYPNKPRSGGMLFHIFCFLFCTGEIRQEIPNADKSLEMEILKQKYRLKDLTFLLEKQHELIKLIIQKMEIISETEDDDSHCSFQDRFKKEQMEQRNSRANTAARAAKAKTHHLEP
B3: RK/AA (protein)
chain: B2 chain with R1102A, A1103W, A1106V, A1107L, A1110V, K1111A

System: CaM (Calmodulin-agarose)
Assay: CaM-agarose pulldown of TRPA1 constructs
Format: binding
Settings: for CaM binding at basal Ca2+ concentration: n=3 independent experiments
In short: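 HEK293T cells were transfected with tagged TRPA1 constructs and lysed after 16-24 h in Tris pH 8.0 buffer containing 5 mM DDM and 500 µM EGTA. Free Ca²⁺ was set with CaCl₂, calculated from EGTA constants. 100 µg lysate was incubated with CaM-agarose for 1 h at 4 °C, washed, then eluted with 5 mM EGTA. Detection was by anti-FLAG or anti-MBP immunoblot, with tubulin input control. Enrichment is relative to the maximum within each replicate.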

| Molecule | CaM binding of TRPA1 species orthologues (MBP-tagged constructs, absence or presence of Ca2+, four independent experiments) | CaM binding at basal Ca2+ concentration |
| --- | --- | --- |
| B1 | failed to bind CaM | – |
| B2 | – | similarly ablated CaM binding |
| B3 | – | similarly ablated CaM binding |
